Screens (PubChem)
TRPC4 act = TRPC4 (mouse) channel activation; B-score at 10 µM; HEK293 TRPC4beta/mu-opioid, Fluo4 calcium fluorescence; stronger effect = higher value; Q9QUQ5; 310,000 compounds, 0.49% hits;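 active = B-score above 5 SD of library B-scores, and initial fluorescence ratio not above library mean plus 5 SD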;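 note: positive B-score marks a calcium rise read as TRPC4 activation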
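Assay system – TRPC4beta and mu-opioid receptor HEK293 stable cells · Measured by – Fluo4 fluorescence, kinetic · Schedule – dye loading 45 min room temperature, 110 s kinetic read · Read-out – B-scored integrated calcium fluorescence ratio · Controls – buffer and maximal DAMGO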
TRPC4 PAM = TRPC4 (mouse) allosteric potentiation; Q9QUQ5; HEK293 TRPC4beta/mu-opioid, DAMGO EC20, Fluo-4 Ca2+ flux; stronger effect = higher value; B-score at 10 µM; 310,000 compounds, 0.42% hits; AID 2227;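 active = B-score of calcium response area above 5 SD of library B-scores, with initial fluorescence ratio within 5 SD of library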;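 note: B-score of integrated fluorescence ratio over time as area under calcium response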
TRPC6 inh = mouse TRPC6 channel inhibition; HEK293-TRPC6, membrane potential dye, ACh-evoked depolarization; stronger effect = lower value; B-score at 10 µM; 310,000 compounds, 1.1% hits;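 active = B-score under library mean minus 3 SD, initial fluorescence not abnormally high, positive integrated signal ratio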;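 note: B-score derived from integrated fluorescence ratio over the kinetic read; more negative B-score means stronger inhibition of depolarization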
Target sequence (Q61143 whole entry, looked up): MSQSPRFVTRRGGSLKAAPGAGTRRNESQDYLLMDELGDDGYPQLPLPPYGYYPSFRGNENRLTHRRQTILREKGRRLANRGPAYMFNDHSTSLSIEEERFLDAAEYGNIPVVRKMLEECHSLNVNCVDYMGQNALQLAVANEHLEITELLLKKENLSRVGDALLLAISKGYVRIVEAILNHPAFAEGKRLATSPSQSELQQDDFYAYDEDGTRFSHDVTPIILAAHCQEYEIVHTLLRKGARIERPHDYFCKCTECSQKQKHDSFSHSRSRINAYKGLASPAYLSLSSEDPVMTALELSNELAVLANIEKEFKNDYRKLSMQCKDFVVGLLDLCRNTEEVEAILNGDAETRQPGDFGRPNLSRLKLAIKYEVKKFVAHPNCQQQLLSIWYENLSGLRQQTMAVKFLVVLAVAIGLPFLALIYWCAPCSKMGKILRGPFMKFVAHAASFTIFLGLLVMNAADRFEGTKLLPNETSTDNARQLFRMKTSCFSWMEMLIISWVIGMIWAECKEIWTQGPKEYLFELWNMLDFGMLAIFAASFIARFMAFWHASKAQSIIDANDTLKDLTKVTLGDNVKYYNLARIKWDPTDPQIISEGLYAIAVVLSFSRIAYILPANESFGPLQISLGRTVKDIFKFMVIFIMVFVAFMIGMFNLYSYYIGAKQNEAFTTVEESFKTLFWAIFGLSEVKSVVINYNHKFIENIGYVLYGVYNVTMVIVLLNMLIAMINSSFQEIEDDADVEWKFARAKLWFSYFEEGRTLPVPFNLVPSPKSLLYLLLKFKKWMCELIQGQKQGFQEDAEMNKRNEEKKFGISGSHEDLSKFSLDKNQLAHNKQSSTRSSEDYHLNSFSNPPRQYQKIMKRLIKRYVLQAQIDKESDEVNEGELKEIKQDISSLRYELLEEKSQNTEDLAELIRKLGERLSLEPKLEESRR
TRPC6 act = activates the mouse TRPC6 cation channel | 310,000 compounds, 0.13% hits | Q61143 | HEK293-TRPC6 membrane potential dye fluorescence; stronger effect = higher value | B-score at 10 µM;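 active = B-score of the integrated fluorescence ratio above library mean plus 3 SD, and starting fluorescence ratio within library mean plus 5 SD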;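 note: higher score means more depolarization so channel activation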
TRPC4 block = blocks the mouse TRPC4 cation channel; B-score at 10 µM; HEK293 TRPC4beta/mu-opioid, DAMGO-evoked Fluo4 calcium flux; stronger effect = lower value; AID 2247; 300,000 compounds, 0.39% hits; Q9QUQ5;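 active = B-score over 3 SD under the library average, no early fluorescence shift, positive overall ratio signal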
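System: stable TRPC4beta/mu-opioid receptor HEK293 cells; Dosing: single-point compound dosing; Measured by: Fluo4 Ca2+ flux fluorescence; Read-out basis: per-well B score of integrated baseline-normalized Fluo4 ratio.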
TRPC4 sel inh 2 = second selectivity test of TRPC6 inhibitors: effect on mouse TRPC4; shares compounds with TRPC6 inh; HEK293 TRPC4/MOR, membrane potential dye fluorescence; channel activated by saturating DAMGO dose; inhibition, % at 10 µM; 920 compounds, 42% hits; AID 2776;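 active = compounds whose fluorescence signal differed from control wells by over 3 SD, either direction, in both duplicate plates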
TRPC4 spec = selectivity of TRPC6 inhibitors: effect on mouse TRPC4; AID 2777; 920 compounds, 61% hits; shares compounds with TRPC6 inh; activity change, negative = inhibition, % at 10 µM; HEK293 TRPC4/mu-opioid, membrane potential fluorescence;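 active = rise or fall in signal beyond 3 SD of buffer-only wells in both replicate plates, either sign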;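 note: integrated kinetic ratio of fluorescence range over baseline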
HEK293 MPD ctr 2-1 = second counter-screen for TRPC6 inhibitors: parental HEK293 cells; 920 compounds, 31% hits; shares compounds with TRPC6 inh; parental HEK293 membrane potential dye fluorescence; maximal acetylcholine challenge after compound addition; signal change vs control, % at 10 µM; AID 2779;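 active = membrane potential signal moving either way by over 3 SD of the maximum-effect control, in both duplicate plates, meaning non-specific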
HEK293 MPD ctr-1 = parental HEK293 nonspecific activity of TRPC6 inhibitors; shares compounds with TRPC6 inh; parental HEK293 membrane potential dye fluorescence; membrane potential signal change, % at 10 µM; 920 compounds, 60% hits; AID 2780;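 active = membrane potential signal shifting up or down by more than 3 SD of buffer-only wells, on both duplicate plates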
HEK293 MPD ctr-2 = checks TRPC6 modulator effects in parental HEK293 cells; 2,400 compounds, 51% hits; membrane potential dye fluorescence; shares compounds with TRPC6 inh; AID 488924; membrane potential signal change, % at 10 µM;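 active = membrane potential signal moves up or down beyond 5 SD from buffer-only wells, on both duplicate plates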
HEK293 MPD ctr 2-2 = second counter-screen for TRPC6 modulators: effect in parental HEK293 cells; AID 488926; 2,400 compounds, 14% hits; inhibition, % at 10 µM; shares compounds with TRPC6 inh; membrane potential dye fluorescence; after compound, maximal acetylcholine stimulation;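 active = membrane potential signal drops by more than 5 SD from the mean control signal, in both duplicate plates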;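 note: plate controls were acetylcholine ECmax control wells for no effect and buffer only wells for full effect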
TRPC4 ctr mod = mouse TRPC4 off-target activity of TRPC6 modulators | shares compounds with TRPC6 inh | HEK293 TRPC4/mu-opioid, membrane potential fluorescence | percent change from control (negative = decrease, positive = increase), % at 10 µM | 2,400 compounds, 69% hits | AID 488927;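 active = membrane potential signal moved up or down beyond 5 SD of buffer control wells, in both duplicate plates, actives on both sides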;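 note: plate controls were assay buffer wells for no effect and DAMGO maximal-effect wells for full effect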
TRPC4/MOR inh 2 = second selectivity test of TRPC6 modulators against mouse TRPC4 | AID 488928 | HEK293 TRPC4/mu-opioid, membrane potential dye fluorescence; stimulated with maximal-effect DAMGO | shares compounds with TRPC6 inh | 2,400 compounds, 55% hits | inhibition, % at 10 µM;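 active = drop in membrane potential signal beyond 5 SD of the control wells in both duplicate plates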;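 note: TRPC4 counter screen for TRPC6 hits run under conditions tuned for TRPC6 not TRPC4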
TRPC6 block conf = mouse TRPC6 inhibitor confirmation; inhibition, % at 10 µM; HEK293-TRPC6, membrane potential dye, ACh-evoked depolarization; shares compounds with TRPC6 inh; 3,300 compounds, 43% hits;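 active = fluorescence ratio falls more than 5 SD below the full-stimulation control mean, in both duplicate runs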;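 note: integrated fluorescence ratio of peak minus minimum over baseline after agonist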
TRPC6 act conf = confirmation of mouse TRPC6 activators; shares compounds with TRPC6 inh; HEK293-TRPC6 membrane potential dye fluorescence, FDSS; activation, % at 10 µM; 2,800 compounds, 11% hits; AID 488961;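 active = ratio signal rise beyond 5 SD above unstimulated control wells' mean, seen in both duplicate runs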;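 note: plate controls were buffer EC0 wells for no effect and acetylcholine ECmax response for full effect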
Numbers without * were called inactive; i = inactive; x = no result given; + = active, no number. An excerpt weighted towards active compounds, which were near 2.3% of everything screened.

SMILES	TRPC4 act	TRPC4 PAM	TRPC6 inh	TRPC6 act	TRPC4 block	HEK293 MPD ctr-2	HEK293 MPD ctr 2-2	TRPC4 ctr mod	TRPC4/MOR inh 2	TRPC6 block conf	TRPC6 act conf	others
CCOc1ccc(C(=O)O/N=C(\N)c2ccccn2)cc1OCC	i	i	-5.9*	i	i	-94%*	i	-22%*	i	i	i
COc1ccc(OCc2cc(C(=O)N3CCCC(O)C3)no2)c2ccccc12 (stereo not drawn)	i	i	i	i	i	x	x	x	x	x	x
S=C(NCCN1CCOCC1)N/N=C/c1c2ccccc2cc2ccccc12	i	i	-5.2*	i	i	260%*	i	-22%*	i	i	i
CC(C)(C)Nc1c2ccccc2nc2ccccc12	i	i	-8.9*	i	i	-202%*	i	-34%*	87%*	53%*	i
CC1CCN(C(=O)c2ccc(COc3ccccc3Cl)o2)CC1	i	i	-6.2*	i	i	121%*	i	25%*	i	i	i
CN1CCN(c2ccc(NC(=O)c3sc4ccccc4c3Cl)cc2)CC1	i	i	i	i	i	x	x	x	x	x	x
Cc1ccc(Cn2c(=N)n(CC(O)COc3ccccc3)c3ccccc32)cc1 (stereo not drawn)	72*	i	-5.9*	i	i	i	i	68%*	115%*	46%*	x
COc1ccc(C2C(C(N)=O)=C(C)Nc3nc(CCCO)nn32)cc1OC (stereo not drawn)	i	i	-5.9*	i	i	i	i	i	i	i	i
Cc1ccc(-n2ncc3c2CCCC3NC(=O)CCc2cnccn2)cc1C (stereo not drawn)	i	i	i	i	i	x	x	x	x	x	x
CCCCCNc1nc(NCCCO)c(C#N)c2c1CN(C)CC2	i	i	-5.6*	i	i	-100%*	i	-27%*	i	i	i
O=C(CNCc1ccccc1)Nc1cccc(Cl)c1Cl	i	i	-6.2*	i	i	i	i	14%*	41%*	i	x
CN(NS(=O)(=O)c1ccccc1)c1nc2ccccc2nc1C(F)(F)F	i	i	i	i	i	x	x	x	x	x	x
COc1ccc(COC(=O)C2=C(C)NC(=O)NC2c2ccc(F)cc2)cc1 (stereo not drawn)	i	i	i	i	i	x	x	x	x	x	x
COCCNC(=O)c1ccc(CS(=O)(=O)c2ccc(OC)cc2)o1	i	i	i	i	i	x	x	x	x	x	x
COCc1cc(C)nc(SCC[N+](C)(C)CC(=O)Nc2cccc(C)c2)c1C#N	i	i	-7*	i	i	x	x	x	x	i	i	TRPC4 sel inh 2=i;TRPC4 spec=-13%*;HEK293 MPD ctr 2-1=i;HEK293 MPD ctr-1=-170%*
Cc1cc(OCC(=O)N2CCc3ccccc3C2)c(C)cc1Br	i	i	i	i	i	x	x	x	x	x	x
CCCCOc1ccc(S(=O)(=O)NNC(=O)c2cc3ccccc3o2)cc1	i	i	-5.2*	i	i	i	i	i	i	i	i
CC(C)(C)c1ccc(S(=O)(=O)N2CCC(N3CCCCC3)CC2)cc1	i	i	i	20*	i	238%*	i	41%*	36%*	i	122%*
CN1CCN(c2ccc(S(=O)(=O)N3CCCCC3)cc2NC(=O)COc2ccc(F)cc2)CC1	i	10*	-5.9*	i	i	i	i	10%*	74%*	i	i
O=C(c1cccc(-n2cccc2)c1)N1CCN(S(=O)(=O)c2c(F)cccc2F)CC1	i	i	-6.1*	i	i	i	i	i	i	44%*	x
CCC(=O)N1N=C(c2ccccc2)CC1c1ccccc1 (stereo not drawn)	i	i	i	i	i	x	x	x	x	x	x
CSc1cccc(NC(=O)CC(C)n2ccnc2)c1 (stereo not drawn)	i	i	i	i	i	x	x	x	x	x	x
O=C(O)c1ccc(NS(=O)(=O)c2cccc(C(=O)Nc3cccc(C(=O)O)c3)c2)cc1	i	i	i	i	i	x	x	x	x	x	x
CC(=O)c1cccc(NC(=O)CC2Oc3ccc(C)cc3NC2=O)c1 (stereo not drawn)	i	i	i	i	i	x	x	x	x	x	x
CCC(C(=O)Nc1ccc2[nH]ncc2c1)c1ccccc1 (stereo not drawn)	i	i	i	i	i	x	x	x	x	x	x
Cn1c(SCC(=O)Nc2cccc(S(=O)(=O)NC3=NCCCCC3)c2)nnc1-c1ccncc1	i	i	i	i	i	x	x	x	x	x	x
CCc1ccc(OCC(=O)Nc2cccc3c2CCCC3)cc1	i	i	-5*	i	i	i	i	i	i	i	i
COc1ccc([C@H]2[C@H](C(=O)C(C)(C)C)N3N=Cc4ccccc4C3C23C(=O)OC(C)(C)OC3=O)cc1 (stereo partly drawn)	i	i	-6*	i	i	i	i	9.0%*	i	i	i
O=C(Nc1ccc2nccnc2c1)c1cnccn1	i	i	-5.8*	i	i	-272%*	i	-48%*	42%*	49%*	i
